Measurements reported in ChEMBL document CHEMBL1138962, “Exploration of a new type of antimalarial compounds based on febrifugine” (J Med Chem, 2006).
≈ marks a conversion by molar mass, not a printed value.

Legend:
Plasmodium falciparum [1] = experiment: Antimalarial activity against chloroquine-sensitive Plasmodium falciparum FCR3 by pLDH reporter assay; type: functional, organism-based
How it was run: (§1)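 P. falciparum cultured in human A+ erythrocytes in RPMI-1640 (25 mM HEPES, hypoxanthine, gentamicin) with 10% human plasma, 37 °C, 93% N2/4% CO2/3% O2. Asynchronous parasites at 2.0% hematocrit, 0.5% parasitaemia. Compound added in water or 5% DMSO, 72 h at 37 °C. pLDH read-out: Malstat, then NBT/PES, formazan at 650 nm. EC50 from dose-response curve.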

Plasmodium falciparum [2] = experiment: Antimalarial activity against chloroquine-resistant Plasmodium falciparum K1 by pLDH reporter assay; type: functional, organism-based; how it was run: as §1
L929 [3] = experiment: Cytotoxicity against mouse L929 cells by MTT assay; type: functional, cell-based
How it was run: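 MTT assay in mouse L929 cells (1.8 × 10⁴ cells/well) in RPMI-1640 with 10% FBS. Compound added in distilled water or 10% DMSO (added solution), then 48 h at 37 °C, 5% CO₂. MTT 4 h, formazan dissolved in DMSO, absorbance read at 570 and 655 nm. EC50 from dose-response curve.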

[4] = Therapeutic index; LD50 for ICR mice (Mus musculus)/ED50 against Plasmodium berghei NK65; conditions: read-out: Ratio LD50/ED50
How it was run: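 Index is mouse LD50 (oral acute toxicity) divided by oral ED50 against P. berghei in mice. For ED50, a 4-day suppressive test was used. Male ICR mice (18-20 g) were inoculated iv with 10⁶ parasitized RBC. Compound was given po in 5% gum arabic 2 h post-infection, then once daily on days 1-3. Parasitaemia was read from tail-blood thin films on day 4.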

L929 [5] = experiment: Selectivity for L929 cells over Plasmodium falciparum FCR3 as EC50 ratio; type: functional
How it was run: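 Ratio of L929 EC50 to P. falciparum FCR-3 EC50. L929 EC50 by 48 h MTT assay. FCR-3 EC50 by pLDH assay: asynchronous parasites in human erythrocytes (2.0% hematocrit, 0.5% parasitaemia), RPMI with 10% human plasma. Incubated 72 h at 37 °C under 93% N₂/4% CO₂/3% O₂. Malstat/NBT-PES read-out at 650 nm; EC50 from dose-response curves.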

Plasmodium berghei = experiment: Antimalarial activity against Plasmodium berghei NK65 infected ICR mice (Mus musculus) peroral dose; type: functional
How it was run: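 P. berghei NK65 4-day suppressive test. Male ICR mice (18-20 g) infected i.v. with 10⁶ parasitized red cells. Compounds suspended in 5% gum arabic, given orally 2 h post-infection (Day 0), then once daily Days 1-3. Day 4 tail-vein blood, parasitaemia from thin blood films; ED50 from dose-response curve.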

[6] = Toxicity in po dosed ICR mouse; type: organism-based; conditions: in vivo
How it was run: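 Acute toxicity in mice, compound given orally. LD50 determined.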

| SMILES | EC50 (Plasmodium falciparum [1]) [µg/mL] | EC50 (Plasmodium falciparum [2]) [µg/mL] | EC50 (L929 [3]) [µg/mL] | selectivity ratio [4] | Ratio EC50 (L929 [5]) | ED50 (Plasmodium berghei; Plasmodium berghei, NK65, po) [mg/kg] | LD50 [6] [mg/kg] | ED50 (Plasmodium berghei) [mg/kg] |
| --- | --- | --- | --- | --- | --- | --- | --- | --- |
| O=C(C[C@H]1NCCC[C@@H]1O)Nc1nc(O)c2ccccc2n1 | > 1 | > 1 | > 100 | – | – | – | – | – |
| O=C(CN1CCCC(O)C1)Cn1cnc2ccccc2c1=O (stereo not drawn) | > 1 | > 1 | > 100 | – | – | – | – | – |
| O=C(COC1CCCNC1)Cn1cnc2ccccc2c1=O (stereo not drawn) | > 1 | > 1 | > 100 | – | – | – | – | – |
| O=c1c2ccccc2ncn1CCC[C@H]1NCCC[C@@H]1O | 0.0225 (≈ 0.0783 µM) | 0.0236 (≈ 0.0821 µM) | 4.45 (≈ 15.5 µM) | > 14 | 198 | 22.5 | > 320 | – |
| O=c1c2ccccc2ncn1CCCC[C@H]1NCCC[C@@H]1O | > 1 | > 1 | > 100 | – | – | – | – | – |
| O=c1c2ccccc2ncn1CC[C@H]1NCCC[C@@H]1O | > 1 | > 1 | > 100 | – | – | – | – | – |
| CC[C@H](O)[C@@H](CC(=O)Cn1cnc2ccccc2c1=O)NC | > 1 | > 1 | 6.44 (≈ 21.2 µM) | – | <6.44 | – | – | – |
| O=C(C[C@H]1NCCC[C@@H]1O)Cn1cnc2ccsc2c1=O (relative stereo) | 0.00306 (≈ 0.00996 µM) | 0.00319 (≈ 0.0104 µM) | 0.563 (≈ 1.83 µM) | 30 | 184 | – | 88 | 2.95 |
| Cc1nc2ccccc2c(=O)n1CC(=O)C[C@H]1NCCC[C@@H]1O (relative stereo) | 0.116 (≈ 0.368 µM) | 0.19 (≈ 0.602 µM) | 15.6 (≈ 49.5 µM) | – | 134 | – | – | – |
| O=C(C[C@H]1NCCC[C@@H]1O)Cn1nnc2ccccc2c1=O (relative stereo) | 0.154 (≈ 0.509 µM) | – | 16.4 (≈ 54.2 µM) | – | 106 | – | – | – |
| O=C(C[C@H]1NCCC[C@@H]1O)Cn1ccc(=O)c2ccccc21 (relative stereo) | > 1 | > 1 | > 100 | – | – | – | – | – |
| O=C(C[C@H]1NCCC[C@@H]1O)Cn1cnc2ncnc-2c1O (relative stereo) | 0.506 (≈ 1.74 µM) | 0.943 (≈ 3.24 µM) | > 100 | – | >198 | – | – | – |
| O=C(C[C@H]1NCCC[C@@H]1O)Cn1cnc2ccc(F)cc2c1=O (relative stereo) | 0.00073 (≈ 0.00229 µM) | 0.000916 (≈ 0.00287 µM) | 0.079 (≈ 0.247 µM) | – | 108 | – | < 2.5 | – |
| O=C(C[C@@H]1NCCC[C@H]1O)Cn1cnc2ccccc2c1=O (single isomer, unassigned) [FEBRIFUGINE] | 0.00142 (≈ 0.00471 µM) | 0.0014 (≈ 0.00465 µM) | 0.167 (≈ 0.554 µM) | 17 | 118 | 0.41 | 7.1 | – |
| C[C@@H]1CC[C@H]2[C@@H](C)C(=O)O[C@@H]3O[C@@]4(C)CC[C@@H]1[C@]32OO4 [ARTEMISININ] | 0.0179 (≈ 0.0634 µM) | 0.0117 (≈ 0.0414 µM) | > 100 | – | >5590 | – | – | – |
| CCN(CC)CCCC(C)Nc1ccnc2cc(Cl)ccc12 (stereo not drawn) [CHLOROQUINE] | 0.0475 (≈ 0.148 µM) | 0.375 (≈ 1.17 µM) | 18.6 (≈ 58.1 µM) | – | 392 | 1.53 | – | – |
